Data: ChEMBL document CHEMBL4145571, “Ajmaline, Oxindole, and Cytotoxic Macroline-Akuammiline Bisindole Alkaloids from Alstonia penangiana” (J Nat Prod, 2018)

How the values were obtained:
[1] = tested on: MCF7; assay: Growth inhibition of human MCF7 cells after 72 hrs by MTT assay; type: functional, cell-based; conditions: MCF7, 72 h
In short: (§1)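 Values are mean ± SD from three independent experiments. For the KB/VJ300 line with vincristine, 0.1 μM vincristine was added alongside the test compound. The remaining method details come from earlier published procedures.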

[2] = tested on: KB/VJ300; assay: Growth inhibition of human KB/VJ300 cells after 72 hrs in presence of 0.1 uM of vincristine by MTT assay; type: functional; conditions: KB/VJ300, 72 h; in short: as §1
[3] = tested on: HCT-116; assay: Growth inhibition of human HCT116 cells after 72 hrs by MTT assay; type: functional, cell-based; conditions: HCT-116, 72 h; in short: as §1
[4] = tested on: PC-3; assay: Growth inhibition of human PC3 cells after 72 hrs by MTT assay; type: functional, cell-based; conditions: PC-3, 72 h; in short: as §1
[5] = tested on: LNCaP; assay: Growth inhibition of human LNCAP cells after 72 hrs by MTT assay; type: functional, cell-based; in short: as §1
[6] = tested on: HT-29; assay: Growth inhibition of human HT-29 cells after 72 hrs by MTT assay; type: functional, cell-based; conditions: HT-29, 72 h; in short: as §1
[7] = Growth inhibition of human KB/S cells after 72 hrs by MTT assay; type: functional; in short: as §1
[8] = tested on: A549; assay: Growth inhibition of human A549 cells after 72 hrs by MTT assay; type: functional, cell-based; conditions: A549, 72 h; in short: as §1
[9] = tested on: KB/VJ300; assay: Growth inhibition of human KB/VJ300 cells after 72 hrs by MTT assay; type: functional; conditions: KB/VJ300, 72 h; in short: as §1
[10] = tested on: MDA-MB-231; assay: Growth inhibition of human MDA-MB-231 cells after 72 hrs by MTT assay; type: functional, cell-based; conditions: MDA-MB-231, 72 h; in short: as §1

| IC50 [1] [µM] | IC50 [2] [µM] | IC50 [3] [µM] | IC50 [4] [µM] | IC50 [5] [µM] | IC50 [6] [µM] | IC50 [8] [µM] | IC50 [9] [µM] | IC50 [10] [µM] | SMILES | IC50 [7] [µM] |
| --- | --- | --- | --- | --- | --- | --- | --- | --- | --- | --- |
| 3.8 | > 10 | 6.6 | > 10 | 6.9 | 0.7 | 8.3 | > 10 | 5.2 | C/C=C1/CN2CC[C@@]34c5cc([C@@H](C)[C@H]6[C@@H]7C[C@H]8c9c(c%10ccccc%10n9C)C[C@@H]([C@@H]7CO[C@@H]6O)N8C)c(OC)cc5N(C)[C@H]3[C@@H]2C[C@H]1C4C(=O)OC (stereo partly drawn) | 2 |
| – | 0.1 | – | – | – | – | – | – | – | COc1ccc(CCN(C)CCCC(C#N)(c2ccc(OC)c(OC)c2)C(C)C)cc1OC (stereo not drawn) [VERAPAMIL] | – |
| – | – | – | – | – | – | – | 3.9 | – | CC[C@]1(O)C[C@H]2CN(CCc3c([nH]c4ccccc34)[C@@](C(=O)OC)(c3cc4c(cc3OC)N(C=O)[C@H]3[C@@](O)(C(=O)OC)[C@H](OC(C)=O)[C@]5(CC)C=CCN6CC[C@]43[C@@H]65)C2)C1 [VINCRISTINE] | 0.0003 |
